Converted amounts (≈) assume the structure as drawn. The source made the active and inactive calls. The calls are words filed in the database; no cut-off is given here.
Tested on: Escherichia coli
Test: Antibacterial activity against Escherichia coli K-12 NCIM 2563 assessed as disruption of cell membrane at 50 uM after 1 hr by atomic force microscopic analysis
Format: functional, organism-based
Conditions: not given
In short: (§1)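 E. coli grown in MHB and C. albicans in potato dextrose broth were pelleted and resuspended in deionized water. Cells incubated with 50 µM peptide at 37 °C for 1 h, dried 30 min at 25 °C on poly-L-lysine glass, and imaged by AFM in intermittent contact mode. Peptide-free cells served as control.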

SMILES	Activity
CC(=O)N[C@H](/C=C/C(=O)N[C@@H](CCCCN)C(=O)N[C@H](/C=C/C(=O)N[C@@H](CCCCN)C(N)=O)Cc1ccccc1)Cc1ccccc1	Active
CCCCCCCC(=O)N[C@@H](C)/C=C/C(=O)N[C@@H](CCCNC(=N)N)C(=O)N[C@@H](C)/C=C/C(=O)N[C@@H](CCCNC(=N)N)C(N)=O	Active
CCCCCCCC(=O)N[C@H](/C=C/C(=O)N[C@@H](CCCCN)C(=O)N[C@H](/C=C/C(=O)N[C@@H](CCCCN)C(N)=O)C(C)C)CC(C)C	Active

Tested on: Klebsiella pneumoniae
Test: Antibacterial activity against Klebsiella pneumoniae NCIM 2957 after 18 to 20 hrs by broth dilution assay
Format: functional
Conditions: not given
In short: (§2)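 Two-fold serial dilutions in Mueller-Hinton broth, run in triplicate. Overnight 37 °C cultures diluted to 10⁶ CFU/mL and added 1:1 to the peptide, then incubated at 37 °C for 18-20 h. Growth was read as absorbance at 492 nm against no-peptide controls. MIC taken as the lowest concentration giving complete inhibition or killing. Reproducible across three independent triplicates.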

MIC [µg/mL]	SMILES
> 100	CC(=O)N[C@H](/C=C/C(=O)N[C@@H](CCCCN)C(=O)N[C@H](/C=C/C(=O)N[C@@H](CCCCN)C(N)=O)Cc1ccccc1)Cc1ccccc1
> 100	CCCCCCCC(=O)N[C@@H](C)/C=C/C(=O)N[C@@H](CCCNC(=N)N)C(=O)N[C@@H](C)/C=C/C(=O)N[C@@H](CCCNC(=N)N)C(N)=O
25 (≈ 37.7 µM)	CCCCCCCC(=O)N[C@H](/C=C/C(=O)N[C@@H](CCCCN)C(=O)N[C@H](/C=C/C(=O)N[C@@H](CCCCN)C(N)=O)C(C)C)CC(C)C

Tested on: Saccharomyces cerevisiae
Test: Antifungal activity against Saccharomyces cerevisiae NCIM 3454 after 48 to 72 hrs
Format: functional
Conditions: not given
In short: (§3)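 Peptide in water was serially diluted two-fold in potato dextrose broth and mixed 1:1 with yeast suspension at 2×10³ CFU/ml. Incubated at 25 °C for 48-72 h, with growth read as absorbance at 620 nm against a peptide-free culture. MIC was the lowest concentration giving complete growth inhibition. Run in triplicate.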

MIC [µg/mL]	SMILES
> 100	CC(=O)N[C@H](/C=C/C(=O)N[C@@H](CCCCN)C(=O)N[C@H](/C=C/C(=O)N[C@@H](CCCCN)C(N)=O)Cc1ccccc1)Cc1ccccc1
> 100	CCCCCCCC(=O)N[C@@H](C)/C=C/C(=O)N[C@@H](CCCNC(=N)N)C(=O)N[C@@H](C)/C=C/C(=O)N[C@@H](CCCNC(=N)N)C(N)=O
50 (≈ 75.3 µM)	CCCCCCCC(=O)N[C@H](/C=C/C(=O)N[C@@H](CCCCN)C(=O)N[C@H](/C=C/C(=O)N[C@@H](CCCCN)C(N)=O)C(C)C)CC(C)C

Tested on: not listed separately
Test: Hemolytic activity in human RBC after 1 hr
Format: ADME, cell-based
Conditions: erythrocyte
In short: (§4)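 Fresh EDTA-collected human RBCs washed four times in Tris-buffered saline (10 mM Tris, 150 mM NaCl, pH 7.2) and used at 4% v/v, mixed 1:1 with two-fold serially diluted peptide (top 100 µg/ml before mixing). Incubated at 37 °C for 1 h and centrifuged; supernatant hemoglobin read at 540 nm. Buffer and 1% Triton-X served as negative and positive controls. Percent hemolysis = (A−A_N)/(A_P−A_N)×100. Run in duplicate.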

SMILES	HD10 [µg/mL]
CCCCCCCC(=O)N[C@@H](C)/C=C/C(=O)N[C@@H](CCCNC(=N)N)C(=O)N[C@@H](C)/C=C/C(=O)N[C@@H](CCCNC(=N)N)C(N)=O	52

Tested on: Candida albicans
Test: Antifungal activity against Candida albicans NCIM 3471 after 48 to 72 hrs
Format: functional
Conditions: not given
In short: as §3

MIC [µg/mL]	SMILES
> 100	CC(=O)N[C@H](/C=C/C(=O)N[C@@H](CCCCN)C(=O)N[C@H](/C=C/C(=O)N[C@@H](CCCCN)C(N)=O)Cc1ccccc1)Cc1ccccc1
> 100	CCCCCCCC(=O)N[C@@H](C)/C=C/C(=O)N[C@@H](CCCNC(=N)N)C(=O)N[C@@H](C)/C=C/C(=O)N[C@@H](CCCNC(=N)N)C(N)=O
25 (≈ 37.7 µM)	CCCCCCCC(=O)N[C@H](/C=C/C(=O)N[C@@H](CCCCN)C(=O)N[C@H](/C=C/C(=O)N[C@@H](CCCCN)C(N)=O)C(C)C)CC(C)C

Tested on: Nakaseomyces glabratus
Test: Antifungal activity against Candida glabrata NCIM 3237 after 48 to 72 hrs
Format: functional
Conditions: not given
In short: as §3

MIC [µg/mL]	SMILES
> 100	CC(=O)N[C@H](/C=C/C(=O)N[C@@H](CCCCN)C(=O)N[C@H](/C=C/C(=O)N[C@@H](CCCCN)C(N)=O)Cc1ccccc1)Cc1ccccc1
> 100	CCCCCCCC(=O)N[C@@H](C)/C=C/C(=O)N[C@@H](CCCNC(=N)N)C(=O)N[C@@H](C)/C=C/C(=O)N[C@@H](CCCNC(=N)N)C(N)=O
50 (≈ 75.3 µM)	CCCCCCCC(=O)N[C@H](/C=C/C(=O)N[C@@H](CCCCN)C(=O)N[C@H](/C=C/C(=O)N[C@@H](CCCCN)C(N)=O)C(C)C)CC(C)C

Tested on: Salmonella typhimurium
Test: Antibacterial activity against Salmonella typhimurium NCIM 2501 after 18 to 20 hrs by broth dilution assay
Format: functional, Salmonella enterica subsp. enterica serovar Typhimurium
Conditions: Salmonella enterica
In short: as §2

MIC [µg/mL]	SMILES
> 100	CC(=O)N[C@H](/C=C/C(=O)N[C@@H](CCCCN)C(=O)N[C@H](/C=C/C(=O)N[C@@H](CCCCN)C(N)=O)Cc1ccccc1)Cc1ccccc1
> 100	CCCCCCCC(=O)N[C@@H](C)/C=C/C(=O)N[C@@H](CCCNC(=N)N)C(=O)N[C@@H](C)/C=C/C(=O)N[C@@H](CCCNC(=N)N)C(N)=O
50 (≈ 75.3 µM)	CCCCCCCC(=O)N[C@H](/C=C/C(=O)N[C@@H](CCCCN)C(=O)N[C@H](/C=C/C(=O)N[C@@H](CCCCN)C(N)=O)C(C)C)CC(C)C

Tested on: Pseudomonas aeruginosa
Test: Antibacterial activity against Pseudomonas aeruginosa NCIM 5029 after 18 to 20 hrs by broth dilution assay
Format: functional
Conditions: not given
In short: as §2

MIC [µg/mL]	SMILES
> 100	CC(=O)N[C@H](/C=C/C(=O)N[C@@H](CCCCN)C(=O)N[C@H](/C=C/C(=O)N[C@@H](CCCCN)C(N)=O)Cc1ccccc1)Cc1ccccc1
> 100	CCCCCCCC(=O)N[C@@H](C)/C=C/C(=O)N[C@@H](CCCNC(=N)N)C(=O)N[C@@H](C)/C=C/C(=O)N[C@@H](CCCNC(=N)N)C(N)=O
50 (≈ 75.3 µM)	CCCCCCCC(=O)N[C@H](/C=C/C(=O)N[C@@H](CCCCN)C(=O)N[C@H](/C=C/C(=O)N[C@@H](CCCCN)C(N)=O)C(C)C)CC(C)C

Tested on: Escherichia coli
Test: Antibacterial activity against Escherichia coli K-12 NCIM 2563 after 18 to 20 hrs by broth dilution assay
Format: functional
Conditions: not given
In short: as §2

MIC [µg/mL]	SMILES
> 100	CC(=O)N[C@H](/C=C/C(=O)N[C@@H](CCCCN)C(=O)N[C@H](/C=C/C(=O)N[C@@H](CCCCN)C(N)=O)Cc1ccccc1)Cc1ccccc1
> 100	CCCCCCCC(=O)N[C@@H](C)/C=C/C(=O)N[C@@H](CCCNC(=N)N)C(=O)N[C@@H](C)/C=C/C(=O)N[C@@H](CCCNC(=N)N)C(N)=O

Tested on: Staphylococcus aureus
Test: Antibacterial activity against Staphylococcus aureus NCIM 5021 after 18 to 20 hrs by broth dilution assay
Format: functional
Conditions: not given
In short: as §2

MIC [µg/mL]	SMILES
> 100	CC(=O)N[C@H](/C=C/C(=O)N[C@@H](CCCCN)C(=O)N[C@H](/C=C/C(=O)N[C@@H](CCCCN)C(N)=O)Cc1ccccc1)Cc1ccccc1
> 100	CCCCCCCC(=O)N[C@@H](C)/C=C/C(=O)N[C@@H](CCCNC(=N)N)C(=O)N[C@@H](C)/C=C/C(=O)N[C@@H](CCCNC(=N)N)C(N)=O
50 (≈ 75.3 µM)	CCCCCCCC(=O)N[C@H](/C=C/C(=O)N[C@@H](CCCCN)C(=O)N[C@H](/C=C/C(=O)N[C@@H](CCCCN)C(N)=O)C(C)C)CC(C)C

Tested on: not listed separately
Test: Hemolytic activity in human RBC at 100 ug/ml after 1 hr
Format: ADME, cell-based
Conditions: erythrocyte
In short: as §4

SMILES	Activity
CC(=O)N[C@H](/C=C/C(=O)N[C@@H](CCCCN)C(=O)N[C@H](/C=C/C(=O)N[C@@H](CCCCN)C(N)=O)Cc1ccccc1)Cc1ccccc1	Non-toxic

Tested on: Candida albicans
Test: Antifungal activity against Candida albicans NCIM 3471 assessed as disruption of cell membrane by atomic force microscopic analysis
Format: functional, organism-based
Conditions: not given
In short: as §1

SMILES	Activity
CC(=O)N[C@H](/C=C/C(=O)N[C@@H](CCCCN)C(=O)N[C@H](/C=C/C(=O)N[C@@H](CCCCN)C(N)=O)Cc1ccccc1)Cc1ccccc1	Active
CCCCCCCC(=O)N[C@@H](C)/C=C/C(=O)N[C@@H](CCCNC(=N)N)C(=O)N[C@@H](C)/C=C/C(=O)N[C@@H](CCCNC(=N)N)C(N)=O	Active
CCCCCCCC(=O)N[C@H](/C=C/C(=O)N[C@@H](CCCCN)C(=O)N[C@H](/C=C/C(=O)N[C@@H](CCCCN)C(N)=O)C(C)C)CC(C)C	Active

Tested on: Escherichia coli
Test: Antibacterial activity against Escherichia coli NCIM 2065 after 18 to 20 hrs by broth dilution assay
Format: functional
Conditions: not given
In short: as §2

MIC [µg/mL]	SMILES
> 100	CC(=O)N[C@H](/C=C/C(=O)N[C@@H](CCCCN)C(=O)N[C@H](/C=C/C(=O)N[C@@H](CCCCN)C(N)=O)Cc1ccccc1)Cc1ccccc1
> 100	CCCCCCCC(=O)N[C@@H](C)/C=C/C(=O)N[C@@H](CCCNC(=N)N)C(=O)N[C@@H](C)/C=C/C(=O)N[C@@H](CCCNC(=N)N)C(N)=O
12.5 (≈ 18.8 µM)	CCCCCCCC(=O)N[C@H](/C=C/C(=O)N[C@@H](CCCCN)C(=O)N[C@H](/C=C/C(=O)N[C@@H](CCCCN)C(N)=O)C(C)C)CC(C)C

Tested on: Cryptococcus neoformans
Test: Antifungal activity against Cryptococcus neoformans NCIM 3542 after 48 to 72 hrs
Format: functional
Conditions: not given
In short: as §3

MIC [µg/mL]	SMILES
> 100	CC(=O)N[C@H](/C=C/C(=O)N[C@@H](CCCCN)C(=O)N[C@H](/C=C/C(=O)N[C@@H](CCCCN)C(N)=O)Cc1ccccc1)Cc1ccccc1
> 100	CCCCCCCC(=O)N[C@@H](C)/C=C/C(=O)N[C@@H](CCCNC(=N)N)C(=O)N[C@@H](C)/C=C/C(=O)N[C@@H](CCCNC(=N)N)C(N)=O
6.25 (≈ 9.41 µM)	CCCCCCCC(=O)N[C@H](/C=C/C(=O)N[C@@H](CCCCN)C(=O)N[C@H](/C=C/C(=O)N[C@@H](CCCCN)C(N)=O)C(C)C)CC(C)C
